The nature of data set [1]: Cytotoxicity in human TZM assessed as reduction in cell viability incubated for 5 days by MTT assay. The note with it: TZM cells, time 5 day. The class given is cell-based. A digest of the protocol:
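Uninfected TZM-bl cells were exposed to compound in parallel with the HIV-1 NL4-3 antiviral assay. CC50 is the concentration that cuts viability by 50%. Each compound was run in at least triplicate, and values were averaged from at least four independent experiments.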

The nature of data set [2]: Cytotoxicity in mock-infected human MT4 assessed as reduction in cell viability incubated for 5 days by MTT assay. As to conditions: mock-infected MT4 cells, time 5 day. Format: cell-based. An outline of the steps:
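Mock-infected MT-4 cultures were run alongside the HIV-1 IIIB and RES056 (K103N/Y181C) protection assays and incubated for 5 days. Viability was read by MTT. CC50 is the concentration that cuts viability of the mock-infected cultures by 50%.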

The nature of data set [3]: Inhibition of reverse transcriptase/nucleocapsid protein 7 in wild type HIV1 3B infected in human MT4 cells assessed as protection against virus-induced cytopathic effect incubated for 5 days by MTT assay. The class given is cell-based. The note with it: Human immunodeficiency virus 1, 3B, MT4, 120 h. An outline of the steps:
(§1)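 MT-4 cells infected with HIV-1 IIIB (wild type) or RES056 (K103N/Y181C RT double mutant); 5-day incubation; viability by MTT. EC50 is the concentration giving 50% protection against virus-induced cytotoxicity. CC50 is the concentration cutting viability of mock-infected cultures by 50%. SI is CC50/EC50. Fold resistance is EC50 mutant/EC50 wild type.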

Data set [4] in a line: Selectivity index, ratio of CC50 for cytotoxicity in mock-infected human MT4 cells assessed as reduction in cell viability incubated for 5 days by MTT to EC50 for inhibition of reverse transcriptase K103N/Y181C double mutant/nucleocapsid protein 7 in HIV1 RES056 infected in human MT4 cells assessed as protection against virus-induced cytopathic effect incubated for 5 days by MTT assay. As to conditions: time 5 day, read-out: Ratio CC50/EC50. Format: toxicity, cell-based. A digest of the protocol: as §1

Data set [5] is described as follows: Inhibition of reverse transcriptase/nucleocapsid protein 7 in wild type HIV1 NL4-3 infected in human TZM-bl cells assessed as protection against virus-induced cytopathic effect incubated for 5 days by MTT assay. The note with it: Human immunodeficiency virus 1, NL4-3, TZM-bl, 120 h. The class given is cell-based.
Data set [6] can be described thus: Selectivity index, ratio of CC50 for cytotoxicity in mock-infected human MT4 cells assessed as reduction in cell viability incubated for 5 days by MTT to EC50 for inhibition of reverse transcriptase/nucleocapsid protein 7 in wild type HIV1 3B infected in human MT4 cells assessed as protection against virus-induced cytopathic effect incubated for 5 days by MTT assay. The class given is toxicity, cell-based. The note with it: time 5 day, read-out: Ratio CC50/EC50. A digest of the protocol: as §1

Data set [7] is described as follows: Inhibition of nucleocapsid protein 7/reverse transcriptase K103N/Y181C double mutant in HIV1 RES056 infected in human MT4 cells assessed as protection against virus-induced cytopathic effect incubated for 5 days by MTT assay. The class given is cell-based. The note with it: Human immunodeficiency virus 1, RES056, MT4, 120 h. An outline of the steps: as §1
Data set [8] is described as follows: Selectivity index, ratio of CC50 for cytotoxicity in human TZM-bl assessed as reduction in cell viability incubated for 5 days by MTT to EC50 for inhibition of reverse transcriptase/nucleocapsid protein 7 in wild type HIV1 NL4-3 infected in human TZM-bl cells assessed as protection against virus-induced cytopathic effect incubated for 5 days by MTT assay. Format: toxicity, cell-based. As to conditions: time 5 day, read-out: Ratio CC50/EC50.

The test system of data set [9] is Human immunodeficiency virus 1. The data set is described as follows: Fold resistance, ratio of EC50 for inhibition of reverse transcriptase K103N/Y181C double mutant/nucleocapsid protein 7 in HIV1 RES056 infected in human MT4 cells assessed as protection against virus-induced cytopathic effect incubated for 5 days by MTT assay to EC50 for reverse transcriptase/nucleocapsid protein 7 in wild type HIV1 3B infected in human MT4 cells assessed as protection against virus-induced cytopathic effect incubated for 5 days by MTT assay. Format: cell-based. As to conditions: time 5.0 day. An outline of the steps: as §1

Data set [10] in a line: Prodrug conversion in human plasma assessed as enzyme-mediated drug hydrolysis measured after 10 mins at 37 degree C by LC-MS/MS analysis.
A short description of data set [11]: Prodrug conversion in human plasma assessed as […] measured after 10 mins at 37 degree C by LC-MS/MS analysis. Format: ADME, cell-free. An outline of the steps:
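Prodrug incubated in human plasma (pH 7.4 ± 0.1) at 37 °C for 1 h. Remaining prodrug and formed MT and AZT measured by LC-MS/MS, in triplicate at each time point. Decrease in prodrug plotted against MT formed over the first 10 min with a linear fit.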

pEC50: −log10 of the molar value.

Consider `Cc1cn([C@H]2C[C@H](N=[N+]=[N-])[C@@H](COC(=O)CC(C)(C)CC(=O)OCSc3ccccc3C(=O)NCCC(N)=O)O2)c(=O)[nH]c1=O`, for which the 50% cytotoxic concentration (CC50) at 120 h was above 1550 nM in data set [1] and above 194000 nM in data set [2].
Consider `Cc1cn([C@H]2C[C@H](N=[N+]=[N-])[C@@H](CO)O2)c(=O)[nH]c1=O` [ZIDOVUDINE], for which the negative-log EC50 (pEC50) is 7.96 in data set [3], 7.80 in [5] and 5.92 in data set [7]. The selectivity ratio at 120 h in [4] is above 6.25; in data set [6], above 645; in data set [8], above 23.4. In addition, the half-maximal cytotoxic concentration (CC50) at 120 h is above 374 nM in data set [1] and above 7480 nM in data set [2].
Regarding `Cc1cn([C@H]2C[C@H](N=[N+]=[N-])[C@@H](COC(=O)CCC(=O)OCSc3ccccc3C(=O)NCCC(N)=O)O2)c(=O)[nH]c1=O`, the half-maximal cytotoxic concentration (CC50) at 120 h in data set [1] was above 1660 nM; in data set [2] it was 124000 nM.
For `Cc1cn([C@H]2C[C@H](N=[N+]=[N-])[C@@H](COC(=O)CC(C)CC(=O)OCSc3ccccc3C(=O)NCCC(N)=O)O2)c(=O)[nH]c1=O` (stereo partly specified) the same measures were above 1580 nM and above 198000 nM.
On the same counts, the results for `Cc1cn([C@H]2C[C@H](N=[N+]=[N-])[C@@H](COC(=O)CCCC(=O)OCSc3ccccc3C(=O)NCCC(N)=O)O2)c(=O)[nH]c1=O` are above 1620 nM and above 202000 nM.
Consider `NC(=O)CCNC(=O)c1ccccc1S`, for which the negative-log EC50 (pEC50) in [3] was 5.28; in data set [5] it was 5.63; in data set [7], 5.10. Besides, the figures for the selectivity ratio at 120 h in [4], in data set [6] and in data set [8] were 41.9, 63 and above 34.9, respectively. For the same molecule, the CC50 at 120 h in data set [1] turned out to be 82500 nM; in data set [2], 332000 nM. In addition, the Ratio EC50 in [9] was 1.5.
As to `Cc1cn([C@H]2C[C@H](N=[N+]=[N-])[C@@H](COC(=O)CCCCC(=O)OCSc3ccccc3CNCCC(N)=O)O2)c(=O)[nH]c1=O`, the pEC50 in data set [3] is 7.38; in data set [5] it was 6.51; in data set [7] it was 5.88. Moreover, the selectivity ratio at 120 h was above 149 in data set [4], above 4660 in data set [6] and above 4.76 in data set [8]. Further, the values for the Drug metabolism in data set [10] and in data set [11] were 100% and “Metabolite_Detected”, respectively. For the same molecule, the CC50 at 120 h in [1] was above 1580 nM; in data set [2] it was above 198000 nM. Moreover, the Ratio EC50 in data set [9] was 31.6.
